Data as given in ChEMBL document CHEMBL5058577, “EUbOPEN Chemogenomics Library 2 (Multiplex)” (2022).

Test system: U2OS
Test: Multiplex assay against U2OS
Type: toxicity, cell-based
Details: human
In short: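 Hoechst33342, BioTracker Green Microtubule Cytoskeleton Dye, MitoTracker Red and Annexin V Alexa Fluor 680 were added to live cells at seeding, and imaging on a CQ1 microscope at 37°C and 5% CO2 followed compound addition. Gating by CellPathfinder machine learning separated cells into Hoechst high-intensity objects or normal cells, then normal cells into healthy, pyknosed or fragmented nuclei, then pyknosed cells into mitotic or apoptotic. Per cents of healthy-nucleus cells are reported for the tubulin, mitochondrial-mass and membrane-permeability phenotypes.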

[1] = 12 h, 1 µM, compound concentration 1 uM, replicate 1
[2] = 12 h, 1 µM, compound concentration 1 uM, replicate 2
[3] = 12 h, 10 µM, compound concentration 10 uM, replicate 1
[4] = 12 h, 10 µM, compound concentration 10 uM, replicate 2
[5] = 24 h, 1 µM, compound concentration 1 uM, replicate 1
[6] = 24 h, 1 µM, compound concentration 1 uM, replicate 2
[7] = 24 h, 10 µM, compound concentration 10 uM, replicate 1
[8] = 24 h, 10 µM, compound concentration 10 uM, replicate 2
[9] = 48 h, 1 µM, compound concentration 1 uM, replicate 1
[10] = 48 h, 1 µM, compound concentration 1 uM, replicate 2
[11] = 48 h, 10 µM, compound concentration 10 uM, replicate 1
[12] = 48 h, 10 µM, compound concentration 10 uM, replicate 2

COc1ccccc1N1CCN(C[C@@H](C(=O)NC(C)(C)C)c2ccccc2)CC1.Cl.Cl
Population Apoptotic (%) [1]: 73%
Population Fragmented Nuclei (%) [1]: 29%
Population Healthy Nuclei (%) [1]: 65%
Population Hoechst High Intensity Objects (%) [1]: 2%
Population Membrane Permeable-Phenotype (%) [1]: 5%
Population Mitochondria Different-Phenotype (%) [1]: 3%
Population Mitotic Cells (%) [1]: 26%
Population Normal (%) [1]: 97%
Population Pyknosed Nuclei (%) [1]: 5%
Population Tubulin-Different-Phenotype (%) [1]: 1%
Total Cell Count [1]: 281
Population Apoptotic (%) [2]: 66%
Population Fragmented Nuclei (%) [2]: 14%
Population Healthy Nuclei (%) [2]: 80%
Population Hoechst High Intensity Objects (%) [2]: 1%
Population Membrane Permeable-Phenotype (%) [2]: 7%
Population Mitochondria Different-Phenotype (%) [2]: 2%
Population Mitotic Cells (%) [2]: 33%
Population Normal (%) [2]: 98%
Population Tubulin-Different-Phenotype (%) [2]: 3%
Total Cell Count [2]: 114
Population Apoptotic (%) [3]: 46%
Population Fragmented Nuclei (%) [3]: 35%
Population Healthy Nuclei (%) [3]: 49%
Population Hoechst High Intensity Objects (%) [3]: 3%
Population Membrane Permeable-Phenotype (%) [3]: 41%
Population Mitochondria Different-Phenotype (%) [3]: 41%
Population Mitotic Cells (%) [3]: 53%
Population Normal (%) [3]: 96%
Population Pyknosed Nuclei (%) [3]: 14%
Population Tubulin-Different-Phenotype (%) [3]: 41%
Total Cell Count [3]: 226
Population Apoptotic (%) [4]: 50%
Population Fragmented Nuclei (%) [4]: 17%
Population Healthy Nuclei (%) [4]: 66%
Population Hoechst High Intensity Objects (%) [4]: 0%
Population Membrane Permeable-Phenotype (%) [4]: 49%
Population Mitochondria Different-Phenotype (%) [4]: 56%
Population Mitotic Cells (%) [4]: 50%
Population Normal (%) [4]: 99%
Population Pyknosed Nuclei (%) [4]: 15%
Population Tubulin-Different-Phenotype (%) [4]: 64%
Total Cell Count [4]: 102
Population Apoptotic (%) [5]: 68%
Population Fragmented Nuclei (%) [5]: 29%
Population Healthy Nuclei (%) [5]: 62%
Population Hoechst High Intensity Objects (%) [5]: 3%
Population Membrane Permeable-Phenotype (%) [5]: 7%
Population Mitochondria Different-Phenotype (%) [5]: 1%
Population Mitotic Cells (%) [5]: 32%
Population Normal (%) [5]: 96%
Population Pyknosed Nuclei (%) [5]: 8%
Population Tubulin-Different-Phenotype (%) [5]: 3%
Total Cell Count [5]: 320
Population Apoptotic (%) [6]: 80%
Population Fragmented Nuclei (%) [6]: 16%
Population Healthy Nuclei (%) [6]: 75%
Population Membrane Permeable-Phenotype (%) [6]: 5%
Population Mitochondria Different-Phenotype (%) [6]: 6%
Population Mitotic Cells (%) [6]: 20%
Population Tubulin-Different-Phenotype (%) [6]: 2%
Total Cell Count [6]: 129
Population Apoptotic (%) [7]: 61%
Population Fragmented Nuclei (%) [7]: 38%
Population Healthy Nuclei (%) [7]: 42%
Population Hoechst High Intensity Objects (%) [7]: 5%
Population Membrane Permeable-Phenotype (%) [7]: 20%
Population Mitochondria Different-Phenotype (%) [7]: 33%
Population Mitotic Cells (%) [7]: 38%
Population Normal (%) [7]: 94%
Population Pyknosed Nuclei (%) [7]: 18%
Population Tubulin-Different-Phenotype (%) [7]: 25%
Total Cell Count [7]: 235
Population Apoptotic (%) [8]: 70%
Population Fragmented Nuclei (%) [8]: 20%
Population Healthy Nuclei (%) [8]: 63%
Population Membrane Permeable-Phenotype (%) [8]: 39%
Population Mitochondria Different-Phenotype (%) [8]: 61%
Population Mitotic Cells (%) [8]: 29%
Population Pyknosed Nuclei (%) [8]: 15%
Population Tubulin-Different-Phenotype (%) [8]: 52%
Total Cell Count [8]: 113
Population Apoptotic (%) [9]: 78%
Population Fragmented Nuclei (%) [9]: 21%
Population Healthy Nuclei (%) [9]: 66%
Population Hoechst High Intensity Objects (%) [9]: 2%
Population Membrane Permeable-Phenotype (%) [9]: 5%
Population Mitochondria Different-Phenotype (%) [9]: 1%
Population Mitotic Cells (%) [9]: 22%
Population Normal (%) [9]: 97%
Population Pyknosed Nuclei (%) [9]: 11%
Population Tubulin-Different-Phenotype (%) [9]: 1%
Total Cell Count [9]: 452
Population Apoptotic (%) [10]: 83%
Population Fragmented Nuclei (%) [10]: 16%
Population Healthy Nuclei (%) [10]: 72%
Population Hoechst High Intensity Objects (%) [10]: 4%
Population Membrane Permeable-Phenotype (%) [10]: 7%
Population Mitochondria Different-Phenotype (%) [10]: 2%
Population Mitotic Cells (%) [10]: 16%
Population Normal (%) [10]: 95%
Population Tubulin-Different-Phenotype (%) [10]: 4%
Total Cell Count [10]: 162
Population Apoptotic (%) [11]: 58%
Population Fragmented Nuclei (%) [11]: 33%
Population Healthy Nuclei (%) [11]: 44%
Population Hoechst High Intensity Objects (%) [11]: 4%
Population Membrane Permeable-Phenotype (%) [11]: 28%
Population Mitochondria Different-Phenotype (%) [11]: 30%
Population Mitotic Cells (%) [11]: 41%
Population Normal (%) [11]: 95%
Population Pyknosed Nuclei (%) [11]: 21%
Population Tubulin-Different-Phenotype (%) [11]: 21%
Total Cell Count [11]: 271
Population Apoptotic (%) [12]: 96%
Population Fragmented Nuclei (%) [12]: 18%
Population Healthy Nuclei (%) [12]: 58%
Population Hoechst High Intensity Objects (%) [12]: 8%
Population Membrane Permeable-Phenotype (%) [12]: 43%
Population Mitochondria Different-Phenotype (%) [12]: 29%
Population Mitotic Cells (%) [12]: 4%
Population Normal (%) [12]: 91%
Population Pyknosed Nuclei (%) [12]: 22%
Population Tubulin-Different-Phenotype (%) [12]: 35%
Total Cell Count [12]: 121
